In ChEMBL document CHEMBL4689842, “EUbOPEN Chemogenomics Library wave 1” (2021):
Values joined by “and” are separate entries in the source; they are usually repeats but may differ in a detail not shown here. Equal entries are not always repeated.

Test system: Fibroblast
Assay: Multiplex assay against human fibroblast
Format: toxicity, cell-based
In short: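 With compound added, live cells were imaged on a CQ1 microscope at 37°C and 5% CO2; staining with Hoechst33342, BioTracker Green Microtubule Cytoskeleton Dye, MitoTracker Red and Annexin V Alexa Fluor 680 had been done at seeding. The CellPathfinder machine-learning gating scheme split cells into Hoechst high-intensity objects or normal cells, normal cells into healthy, pyknosed or fragmented nuclei, and pyknosed cells into mitotic or apoptotic. The tubulin, mitochondrial-mass and membrane-permeability phenotypes are per cents of healthy-nucleus cells.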

[1] = 12 h, 1 µM, compound concentration 1 uM, replicate 1
[2] = 12 h, 1 µM, compound concentration 1 uM, replicate 2
[3] = 12 h, 10 µM, compound concentration 10 uM, replicate 1
[4] = 12 h, 10 µM, compound concentration 10 uM, replicate 2
[5] = 24 h, 1 µM, compound concentration 1 uM, replicate 1
[6] = 24 h, 1 µM, compound concentration 1 uM, replicate 2
[7] = 24 h, 10 µM, compound concentration 10 uM, replicate 1
[8] = 24 h, 10 µM, compound concentration 10 uM, replicate 2
[9] = 48 h, 1 µM, compound concentration 1 uM, replicate 1
[10] = 48 h, 1 µM, compound concentration 1 uM, replicate 2
[11] = 48 h, 10 µM, compound concentration 10 uM, replicate 1
[12] = 48 h, 10 µM, compound concentration 10 uM, replicate 2

## Cl.O=C(O)c1cc(-c2ccc(C3CCNCC3)cc2)c2ccc(-c3ccc(C(F)(F)F)cc3)cc2c1
[1]
  Population Apoptotic (%): 65%
  Population Fragmented Nuclei (%): 31%
  Population Healthy Nuclei (%): 31%
  Population Hoechst High Intensity Objects (%): 20%
  Population Membrane Permeable-Phenotype (%): 31%
  Population Mitochondria Different-Phenotype (%): 5%
  Population Mitotic Cells (%): 34%
  Population Normal (%): 79%
  Population Pyknosed Nuclei (%): 37%
  Population Tubulin-Different-Phenotype (%): 21%
  Total Cell Count: 77
[2]
  Population Apoptotic (%): 50%
  Population Fragmented Nuclei (%): 11%
  Population Healthy Nuclei (%): 83%
  Population Hoechst High Intensity Objects (%): 5%
  Population Membrane Permeable-Phenotype (%): 3%
  Population Mitochondria Different-Phenotype (%): 16%
  Population Mitotic Cells (%): 50%
  Population Normal (%): 94%
  Population Pyknosed Nuclei (%): 5%
  Population Tubulin-Different-Phenotype (%): 36%
  Total Cell Count: 60
[3]
  Population Apoptotic (%): 62%
  Population Fragmented Nuclei (%): 27%
  Population Healthy Nuclei (%): 40%
  Population Hoechst High Intensity Objects (%): 18%
  Population Membrane Permeable-Phenotype (%): 5%
  Population Mitochondria Different-Phenotype (%): 20%
  Population Mitotic Cells (%): 37%
  Population Normal (%): 81%
  Population Pyknosed Nuclei (%): 32%
  Population Tubulin-Different-Phenotype (%): 57%
  Total Cell Count: 122
[4]
  Population Apoptotic (%): 60%
  Population Fragmented Nuclei (%): 14%
  Population Healthy Nuclei (%): 64%
  Population Hoechst High Intensity Objects (%): 14%
  Population Membrane Permeable-Phenotype (%): 10%
  Population Mitochondria Different-Phenotype (%): 13%
  Population Mitotic Cells (%): 40%
  Population Normal (%): 85%
  Population Pyknosed Nuclei (%): 21%
  Population Tubulin-Different-Phenotype (%): 23%
  Total Cell Count: 38
[5]
  Population Apoptotic (%): 62%
  Population Fragmented Nuclei (%): 24%
  Population Healthy Nuclei (%): 47%
  Population Hoechst High Intensity Objects (%): 21%
  Population Membrane Permeable-Phenotype (%): 44%
  Population Mitochondria Different-Phenotype (%): 7%
  Population Mitotic Cells (%): 37%
  Population Normal (%): 78%
  Population Pyknosed Nuclei (%): 28%
  Population Tubulin-Different-Phenotype (%): 44%
  Total Cell Count: 73
[6]
  Population Apoptotic (%): 20%
  Population Fragmented Nuclei (%): 11%
  Population Healthy Nuclei (%): 79%
  Population Hoechst High Intensity Objects (%): 3%
  Population Membrane Permeable-Phenotype (%): 4%
  Population Mitochondria Different-Phenotype (%): 9%
  Population Mitotic Cells (%): 80%
  Population Normal (%): 96%
  Population Pyknosed Nuclei (%): 9%
  Population Tubulin-Different-Phenotype (%): 30%
  Total Cell Count: 62
[7]
  Population Apoptotic (%): 53%
  Population Fragmented Nuclei (%): 35%
  Population Healthy Nuclei (%): 36%
  Population Hoechst High Intensity Objects (%): 15%
  Population Membrane Permeable-Phenotype (%): 12%
  Population Mitochondria Different-Phenotype (%): 27%
  Population Mitotic Cells (%): 46%
  Population Normal (%): 84%
  Population Pyknosed Nuclei (%): 28%
  Population Tubulin-Different-Phenotype (%): 62%
  Total Cell Count: 131
[8]
  Population Apoptotic (%): 61%
  Population Fragmented Nuclei (%): 17%
  Population Healthy Nuclei (%): 61%
  Population Hoechst High Intensity Objects (%): 8%
  Population Membrane Permeable-Phenotype (%): 7%
  Population Mitochondria Different-Phenotype (%): 5%
  Population Mitotic Cells (%): 38%
  Population Normal (%): 91%
  Population Pyknosed Nuclei (%): 20%
  Population Tubulin-Different-Phenotype (%): 16%
  Total Cell Count: 56
[9]
  Population Apoptotic (%): 50%
  Population Fragmented Nuclei (%): 30%
  Population Healthy Nuclei (%): 40%
  Population Hoechst High Intensity Objects (%): 20%
  Population Membrane Permeable-Phenotype (%): 48%
  Population Mitochondria Different-Phenotype (%): 0%
  Population Mitotic Cells (%): 50%
  Population Normal (%): 79%
  Population Pyknosed Nuclei (%): 29%
  Population Tubulin-Different-Phenotype (%): 40%
  Total Cell Count: 78
[10]
  Population Apoptotic (%): 100%
  Population Fragmented Nuclei (%): 16%
  Population Healthy Nuclei (%): 82%
  Population Hoechst High Intensity Objects (%): 8%
  Population Membrane Permeable-Phenotype (%): 6%
  Population Mitochondria Different-Phenotype (%): 2%
  Population Mitotic Cells (%): 0%
  Population Normal (%): 91%
  Population Pyknosed Nuclei (%): 1%
  Population Tubulin-Different-Phenotype (%): 26%
  Total Cell Count: 104
[11]
  Population Apoptotic (%): 76%
  Population Fragmented Nuclei (%): 42%
  Population Healthy Nuclei (%): 46%
  Population Hoechst High Intensity Objects (%): 21%
  Population Membrane Permeable-Phenotype (%): 11%
  Population Mitochondria Different-Phenotype (%): 9%
  Population Mitotic Cells (%): 23%
  Population Normal (%): 78%
  Population Pyknosed Nuclei (%): 11%
  Population Tubulin-Different-Phenotype (%): 37%
  Total Cell Count: 146
[12]
  Population Apoptotic (%): 100%
  Population Fragmented Nuclei (%): 57%
  Population Healthy Nuclei (%): 38%
  Population Hoechst High Intensity Objects (%): 9%
  Population Membrane Permeable-Phenotype (%): 4%
  Population Mitochondria Different-Phenotype (%): 12%
  Population Mitotic Cells (%): 0%
  Population Normal (%): 90%
  Population Pyknosed Nuclei (%): 3%
  Population Tubulin-Different-Phenotype (%): 58%
  Total Cell Count: 139

## CCC1=C[C@@H]2C[N@](C1)Cc1c([nH]c3ccccc13)[C@@](C(=O)OC)(c1cc3c(cc1OC)N(C)[C@H]1[C@@](O)(C(=O)OC)[C@H](OC(C)=O)[C@]4(CC)C=CCN5CC[C@]31[C@@H]54)C2.O=C(O)C(O)C(O)C(=O)O.O=C(O)C(O)C(O)C(=O)O [VINORELBINE TARTRATE]
[1]
  Population Apoptotic (%): 63% and 65%
  Population Fragmented Nuclei (%): 27% and 51%
  Population Healthy Nuclei (%): 48% and 34%
  Population Hoechst High Intensity Objects (%): 16% and 26%
  Population Mitochondria Different-Phenotype (%): 14% and 9%
  Population Mitotic Cells (%): 36% and 34%
  Population Normal (%): 83% and 73%
  Population Pyknosed Nuclei (%): 23% and 14%
  Population Tubulin-Different-Phenotype (%): 8% and 4%
  Total Cell Count: 151 and 452
[2]
  Population Apoptotic (%): 100% and 80%
  Population Fragmented Nuclei (%): 79% and 75%
  Population Healthy Nuclei (%): 18% and 15%
  Population Hoechst High Intensity Objects (%): 44% and 38%
  Population Membrane Permeable-Phenotype (%): 22% and 0%
  Population Mitochondria Different-Phenotype (%): 0%
  Population Mitotic Cells (%): 0% and 20%
  Population Normal (%): 55% and 61%
  Total Cell Count: 86 and 94
[3]
  Population Apoptotic (%): 67% and 68%
  Population Fragmented Nuclei (%): 46% and 27%
  Population Healthy Nuclei (%): 39% and 50%
  Population Hoechst High Intensity Objects (%): 18%
  Population Membrane Permeable-Phenotype (%): 6% and 4%
  Population Mitochondria Different-Phenotype (%): 13% and 6%
  Population Mitotic Cells (%): 32% and 31%
  Population Normal (%): 81%
  Population Pyknosed Nuclei (%): 13% and 22%
  Population Tubulin-Different-Phenotype (%): 3%
  Total Cell Count: 353 and 227
[4]
  Population Apoptotic (%): 50% and 60%
  Population Fragmented Nuclei (%): 59% and 69%
  Population Healthy Nuclei (%): 31% and 24%
  Population Hoechst High Intensity Objects (%): 32% and 26%
  Population Membrane Permeable-Phenotype (%): 17% and 0%
  Population Mitochondria Different-Phenotype (%): 17% and 10%
  Population Mitotic Cells (%): 50% and 40%
  Population Normal (%): 67% and 73%
  Population Pyknosed Nuclei (%): 8% and 6%
  Population Tubulin-Different-Phenotype (%): 13% and 0%
  Total Cell Count: 107 and 111
[5]
  Population Apoptotic (%): 73% and 63%
  Population Fragmented Nuclei (%): 54% and 33%
  Population Healthy Nuclei (%): 31% and 50%
  Population Hoechst High Intensity Objects (%): 25% and 18%
  Population Mitochondria Different-Phenotype (%): 8% and 7%
  Population Mitotic Cells (%): 26% and 36%
  Population Normal (%): 74% and 81%
  Population Pyknosed Nuclei (%): 13% and 16%
  Population Tubulin-Different-Phenotype (%): 4% and 3%
[6]
  Population Fragmented Nuclei (%): 76% and 77%
  Population Healthy Nuclei (%): 20% and 15%
  Population Hoechst High Intensity Objects (%): 44% and 34%
  Population Mitochondria Different-Phenotype (%): 22% and 9%
  Population Mitotic Cells (%): 100% and 40%
  Population Normal (%): 55% and 65%
  Population Pyknosed Nuclei (%): 2% and 6%
  Population Tubulin-Different-Phenotype (%): 22% and 9%
  Total Cell Count: 77 and 110
[7]
  Population Apoptotic (%): 77% and 75%
  Population Fragmented Nuclei (%): 48% and 27%
  Population Healthy Nuclei (%): 35% and 54%
  Population Hoechst High Intensity Objects (%): 26% and 19%
  Population Membrane Permeable-Phenotype (%): 5% and 4%
  Population Mitochondria Different-Phenotype (%): 9% and 2%
  Population Mitotic Cells (%): 22% and 25%
  Population Normal (%): 73% and 80%
  Population Pyknosed Nuclei (%): 15% and 18%
  Population Tubulin-Different-Phenotype (%): 3% and 1%
  Total Cell Count: 394 and 248
[8]
  Population Fragmented Nuclei (%): 60% and 80%
  Population Healthy Nuclei (%): 31% and 17%
  Population Hoechst High Intensity Objects (%): 37% and 27%
  Population Membrane Permeable-Phenotype (%): 10% and 0%
  Population Mitochondria Different-Phenotype (%): 10% and 0%
  Population Normal (%): 62% and 72%
  Population Tubulin-Different-Phenotype (%): 0%
  Total Cell Count: 103 and 151
